Publication PMC9977173 (Science Advances, 2023)
Where a SMILES comes first, the peptide text is derived from it. Bridges are numbered along the chain shown (N, C = ends). Roman numbers before positions name the chains, in order. The star is where a group is joined. X1 = O=C(Cn1cc(CCCC(=O)*)nn1)NC(COCc1cn(CCO[C@H]2O[C@H](CO)[C@@H](O)[C@H](O)[C@@H]2O)nn1)(COCc1cn(CCO[C@H]2O[C@H](CO)[C@@H](O)[C@H](O)[C@@H]2O)nn1)COCc1cn(CCO[C@H]2O[C@H](CO)[C@@H](O)[C@H](O)[C@@H]2O)nn1

How the values were obtained:
[1] = test system: EJ xenograft tumor; conditions: 500 μM, 100 μl, intravenous
[2] = test system: EJ cells (CXCR4); assay: CLSM imaging of bsGP; format: cell-based, human
[3] = test system: EJ xenograft tumor; assay: Antitumor efficiency in EJ xenograft mice; format: in vivo, mouse; conditions: 100 μl, intravenous; for tumor growth inhibition rate, EJ xenograft: 18 days, PepCXCR4 and bsGP 500 μM, plerixafor 100 μM
Procedure, shortened: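 BALB/c nude mice (6 to 8 weeks, 16 to 18 g) received 5 × 10⁶ EJ cells in 100 µl s.c. in the right flank. Mice were randomised into groups of n = 6. Saline, test compound (500 µM, 100 µl) or plerixafor (100 µM, 100 µl) was given i.v. by tail vein once a day for five doses. Tumor volume was measured by calipers and body weight recorded every other day.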

[4] = test system: CD86^+ and CD206^+ TAMs, CD4^+ and CD8^+ T cells proximal to CXCR4^+ tumor cells; assay: Spatial distance of immune cells to CXCR4^+ tumor cells; format: in vivo, mouse
[5] = test system: pErk and pAkt in tumor tissues; assay: Immunohistochemistry of pErk and pAkt in EJ tumor tissues; format: in vivo, mouse; conditions: EJ xenograft, versus saline
[6] = test system: RAW264.7 cells; assay: Cell viability; format: cell-based; conditions: 50 μM, 24 hours, CCK-8; n = 3
Procedure, shortened: (§1)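 Cells were seeded at 5 × 10⁴ per well in RPMI 1640 and cultured overnight at 37°C, 5% CO₂. Test compound was added at 10, 20, 50, 100, 200 or 500 µM for 24 h, then CCK-8 for 2 h at 37°C. Absorbance was read at 450 nm against a 690 nm reference. Viability = (A_s − A_b)/(A_c − A_b) × 100% versus saline-treated wells. Run in triplicate.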

[7] = test system: M2-like (CD206) and M1-like (CD86) macrophages; assay: Flow cytometry of TAM polarization in tumors; format: in vivo, mouse
[8] = test system: CD8^+ T cells and Tregs in tumor; assay: Flow cytometry of tumor T cells; format: in vivo, mouse
[9] = test system: RAW264.7 cells; assay: CLSM imaging of bsGP; format: cell-based; conditions: Cy-labeled bsGP
[10] = Secondary structure by CD and FTIR; format: physicochemical; conditions: CD: 10 μM, deionized water, 25°C, 1 hour; FTIR: 100 μM, distilled water, 60 min
Procedure, shortened: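 For CD, test compound (10 µM) was dissolved in deionized water at 25°C for 1 h and scanned at 500 nm/min with 0.5 nm resolution, with solvent background subtracted. For FTIR, samples were freshly prepared at 100 µM in distilled water for 60 min, dried on calcium fluoride tablets and recorded.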

[11] = test system: pErk and pAkt (CXCR4 downstream) in EJ cells; assay: Western blot of Erk and Akt phosphorylation in EJ cells; format: cell-based, human; conditions: for phosphorylation of Erk and Akt: 50 μM, 24 hours
Procedure, shortened: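 EJ cells were lysed in buffer with protease inhibitor and centrifuged 15 min; protein was measured by BCA. 30 µg protein was run on SDS-PAGE and transferred to PVDF. Membranes were blocked 1 to 2 h at room temperature in 5% nonfat milk, 0.1% Tween 20, 10 mM TBS. Primary antibody was applied overnight at 4°C, then secondary for 1 to 2 h at room temperature. Detection was by chemiluminescence.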

[12] = test system: EJ cells; assay: Colony formation assay; format: cell-based, human; conditions: versus saline and PepCXCR4
Procedure, shortened: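 EJ cells (200 per well) were grown in DMEM in six-well plates at 37°C, 5% CO₂ until visible colonies appeared. Colonies were rinsed twice with saline, fixed in 4% paraformaldehyde for 15 min and stained with Giemsa for 10 to 30 min. They were photographed and counted. Colony formation efficiency = clones/inoculated cells × 100%.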

[13] = test system: CD86^+ and CD206^+ TAMs, CD4^+ and CD8^+ T cells; assay: Multiplex immunofluorescence of whole tumor slices; format: in vivo, mouse; conditions: for CD4^+ T cells in whole tumor slice: saline 1.74%
[14] = test system: NF-κB in tumor tissues; assay: Western blot of NF-κB phosphorylation in tumor tissues; format: in vivo, mouse; conditions: 500 μM, 100 μl, every 2 days, five times; compared with mannose
[15] = test system: MB49-Luc orthotopic bladder cancer; conditions: mouse, in vivo
[16] = test system: tumor fibrosis in MB49-Luc tumor; assay: Tumor fibrosis; format: in vivo, mouse; conditions: versus saline and PepCXCR4
[17] = test system: tumor tissue in orthotopic bladder cancer mice; assay: Tumor penetration by immunofluorescence of frozen sections; format: in vivo, mouse; conditions: Cy-labeled bsGP; distance from vessels, compared with antibody
Procedure, shortened: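 Orthotopic EJ xenograft nude mice with tumors of about 200 mm³ received saline or test compound (500 µM, 100 µl) by intravesical instillation. Frozen tumor sections were imaged by confocal microscopy.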

[18] = test system: EJ cells; assay: Cell viability; format: cell-based, human; conditions: 50 μM, 24 hours, CCK-8; n = 3
Procedure, shortened: as §1

[19] = test system: orthotopic bladder tumor; format: in vivo, mouse; conditions: 500 μM, 100 μl, intravesical instillation
Procedure, shortened: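 Once bladder tumor growth was confirmed, test compound (500 µM, 100 µl) was instilled intravesically and kept in the bladder for 60 min. Whole-body fluorescence was scanned with IVIS at 1, 4, 8, 12, 24, 48 and 72 h. The bladder was exteriorised and imaged ex vivo at 1 h after infusion.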

[20] = test system: TNF-α, IL-12, IL-10 and TGF-β; assay: Intratumoral cytokines in homogenized tumor tissues; format: in vivo, mouse; conditions: versus saline and PepCXCR4
[21] = test system: C57BL/6 mice
[22] = test system: MB49-Luc tumor; assay: Antitumor efficiency in MB49-Luc tumor-bearing mice; format: in vivo, mouse; conditions: 500 μM, 100 μl, five doses
[23] = test system: EJ cells; assay: SEM of nanofibrils on EJ cell surface; format: cell-based, human; conditions: 50 μM, 12 and 24 hours
Procedure, shortened: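 EJ cells (1 × 10⁵ per well) were seeded on silicon wafers and cultured 12 h. Saline or test compound (50 µM) was then added for a further 12 and 24 h. The cell surface was examined by scanning electron microscopy.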

[24] = molecular target: T1, CD206 (Homo sapiens, UniProt P22897); assay: Microscale thermophoresis binding to CD206; conditions: Kd 3.48 μM versus mannose ~1000 μM
[25] = test system: NF-κB in RAW264.7 cells; assay: Western blot of NF-κB phosphorylation in RAW264.7 cells; format: cell-based; conditions: 50 μM, 24 hours; compared with mannose
[26] = test system: EJ cells; assay: Transwell migration assay; format: cell-based, human; conditions: 50 μM, 24 hours; versus saline and PepCXCR4
Procedure, shortened: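 EJ cells (1 × 10⁵) in 150 µl serum-free DMEM were placed in the upper Transwell chamber with saline or test compound (50 µM). Complete medium was in the lower chamber. After 24 h, non-migrated cells were swabbed away. Migrated cells were fixed in 4% paraformaldehyde, stained with 0.05% crystal violet for 10 min, photographed and counted.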

[27] = molecular target: T1, CD206; conditions: read-out: Kd of mannose; cited from earlier work
[28] = test system: CXCR4 (breast and pancreatic cancer); conditions: cited from earlier work
[29] = MB49-Luc, C57BL/6, 500 μM, 100 μl, every other day, five times
[30] = immunofluorescence, versus saline

T1 sequence (P22897 19-1456, species assumed): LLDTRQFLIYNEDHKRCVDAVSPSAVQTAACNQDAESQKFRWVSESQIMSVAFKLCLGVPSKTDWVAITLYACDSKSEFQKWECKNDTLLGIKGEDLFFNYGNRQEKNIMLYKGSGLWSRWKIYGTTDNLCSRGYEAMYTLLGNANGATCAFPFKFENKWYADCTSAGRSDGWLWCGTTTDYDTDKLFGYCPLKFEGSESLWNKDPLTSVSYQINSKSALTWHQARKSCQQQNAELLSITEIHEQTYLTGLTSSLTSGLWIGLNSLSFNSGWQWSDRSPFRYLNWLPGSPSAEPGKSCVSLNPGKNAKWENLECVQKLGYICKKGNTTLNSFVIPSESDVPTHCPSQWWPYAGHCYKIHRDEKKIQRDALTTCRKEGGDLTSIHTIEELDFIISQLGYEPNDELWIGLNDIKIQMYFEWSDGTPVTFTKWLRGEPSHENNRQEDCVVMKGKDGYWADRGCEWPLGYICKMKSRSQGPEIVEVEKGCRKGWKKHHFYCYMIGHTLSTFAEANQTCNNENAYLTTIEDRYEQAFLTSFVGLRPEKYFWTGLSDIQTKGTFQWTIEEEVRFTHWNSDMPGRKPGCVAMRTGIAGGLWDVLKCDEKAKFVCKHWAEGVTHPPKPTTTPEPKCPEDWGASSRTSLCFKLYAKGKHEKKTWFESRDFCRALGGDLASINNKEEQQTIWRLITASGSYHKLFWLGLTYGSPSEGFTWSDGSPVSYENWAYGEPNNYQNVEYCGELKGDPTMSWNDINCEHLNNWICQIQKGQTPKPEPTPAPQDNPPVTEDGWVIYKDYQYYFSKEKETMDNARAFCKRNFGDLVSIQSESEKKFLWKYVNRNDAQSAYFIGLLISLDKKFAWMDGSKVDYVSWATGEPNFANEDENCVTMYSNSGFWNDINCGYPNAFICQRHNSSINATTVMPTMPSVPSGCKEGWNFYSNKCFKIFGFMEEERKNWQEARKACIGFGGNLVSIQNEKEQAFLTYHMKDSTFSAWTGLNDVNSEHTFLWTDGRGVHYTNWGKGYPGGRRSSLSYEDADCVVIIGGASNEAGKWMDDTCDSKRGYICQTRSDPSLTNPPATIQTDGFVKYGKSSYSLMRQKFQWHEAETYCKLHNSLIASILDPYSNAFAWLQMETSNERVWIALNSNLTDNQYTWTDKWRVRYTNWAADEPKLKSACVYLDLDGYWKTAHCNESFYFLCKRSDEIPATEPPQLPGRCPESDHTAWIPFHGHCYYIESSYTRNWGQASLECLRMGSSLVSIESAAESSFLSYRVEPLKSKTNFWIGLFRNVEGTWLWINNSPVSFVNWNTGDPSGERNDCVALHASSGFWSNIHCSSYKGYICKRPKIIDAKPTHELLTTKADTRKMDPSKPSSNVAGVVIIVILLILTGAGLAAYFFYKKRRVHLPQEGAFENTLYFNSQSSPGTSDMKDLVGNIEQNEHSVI

CC(C)C[C@H](NC(=O)[C@H](Cc1ccc(O)cc1)NC(=O)CNC(=O)[C@H](CC(C)C)NC(=O)[C@@H]1CCCN1C(=O)CCCc1cn(CC(=O)NC(COCc2cn(CCO[C@H]3O[C@H](CO)[C@@H](O)[C@H](O)[C@@H]3O)nn2)(COCc2cn(CCO[C@H]3O[C@H](CO)[C@@H](O)[C@H](O)[C@@H]3O)nn2)COCc2cn(CCO[C@H]3O[C@H](CO)[C@@H](O)[C@H](O)[C@@H]3O)nn2)nn1)C(=O)NCC(=O)NCCCC[C@H](NC(=O)[C@H](CCCCN)NC(=O)[C@H](CC(=O)O)NC(=O)[C@@H]1CCCN1C(=O)[C@H](CCCNC(=N)N)NC(=O)[C@H](Cc1c[nH]cn1)NC(=O)[C@H](Cc1c[nH]c2ccccc12)NC(=O)[C@H](CO)NC(=O)[C@H](C)NC(=O)CNC(=O)[C@@H](N)CC(C)C)C(=O)N[C@@H](CC(C)C)C(=O)N[C@H](C(=O)N[C@@H](Cc1ccccc1)C(=O)N[C@@H](Cc1ccccc1)C(=O)N[C@@H](C)C(=O)N[C@@H](CCC(=O)O)C(=O)N[C@@H](CS)C(=O)NCC(=O)O)C(C)C [bsGP] (I: H-LGASWHRPDKKLVFFAECG-OH / II: X1-PLGYLG; amide I:11-II:C; N-terminus and C-terminus assumed)
signal-to-noise ratio [1]: 7.8 fold | time of highest tumor accumulation [1]: 4 h | time to target tumor tissue [1]: ≤ 1 h | tumor accumulation relative to PepCXCR4 ([1]; 4 hours): nearly fourfold | retention in tumor tissue ([1]; nanofiber formed in situ): up to 48 hours | localization on EJ cells ([2]; Cy-labeled bsGP, 50 μM, pH 7.4, saline, 37°C, 15 min): observed on the cytomembrane of tumor cells (EJ) | colocalization with GFP-encoded CXCR4 ([2]; EJ cells transfected with GFP-encoded CXCR4): Overlapping green fluorescence (CXCR4) with red fluorescence (bsGP) | body weight loss, EJ xenograft ([3]; 500 μM, five doses): no obvious loss of body weight | decrease of CD206^+ M2-like TAMs versus saline ([4]; 5- to 10-μm radius): 20% | number of CD86^+ M1-like TAMs near tumor cells ([4]; 5- to 10-μm radius): up to 6.22 × 10^4 | CD4^+ T cell counts relative to saline ([4]; spatial distance 10 μm): 4.0 fold | CD8^+ T cell counts relative to saline ([4]; spatial distance 10 μm): 5.5 fold | CD86^+ counts relative to saline ([4]; spatial distance 10 μm (text: 5- to 10-μm radius)): 2.6 times | phosphorylation levels of Erk and Akt in tumor tissues [5]: strongly inhibited | effect on viability of RAW264.7 cells [6]: no substantial impact | increase of M1-like TAMs ([7]; from 14.2 to 25.4%): approximately 11.2% | decrease of M2-type macrophages ([7]; from 29.2 to 17.3%): approximately 11.9% | CD4^+Foxp3^+ Tregs ([8]; saline 8.58%): 6.80% | granzyme B^+CD8^+ T cells ([8]; saline 9.44%): 19.60% | proportion of CD45^+CD3^+CD8^+ T cells ([8]; saline 16.3%): 25.8% | localization on RAW264.7 cells [9]: observed on the cytomembrane | secondary structure [10]: random coil structure | dose dependence of MAPK pathway suppression (pErk, pAkt) ([11]; 0, 20, 50 and 100 μM for 24 hours, 50 μM for 0, 24, 36, 48 hours): suppressed in a dose-dependent manner | phosphorylation of Erk and Akt [11]: strongly inhibited | cell proliferation capacity [12]: substantially decreased | CD4^+ T cells in whole tumor slice [13, 29]: 4.35% | CD206^+ M2-like TAMs in whole tumor slice ([13]; MB49-Luc, C57BL/6, 500 μM, 100 μl, every other day, five times, saline 20.94%): 13.0% | increase of CD86^+ M1-like TAMs ([13]; immunofluorescence): 2.3 fold | increase of CD4^+ T cells [13, 30]: 2.5 fold | increase of CD8^+ T cells [13, 30]: 2.6 fold | NF-κB phosphorylation in tumor tissues [14]: effectively activated | recurrence rate [15]: 22% | survival rate at 60 days [15]: 78% | tumor fibrosis [16]: strongly inhibited | penetration in tumor tissue [17]: deep penetration capability | effect on viability of EJ cells [18]: no substantial impact | fluorescence signal at the tumor site [19]: evident fluorescence signals | intratumoral secretion of IL-10 [20]: down-regulated | intratumoral secretion of IL-12 [20]: substantially up-regulated | intratumoral secretion of TGF-β [20]: down-regulated | intratumoral secretion of TNF-α [20]: substantially up-regulated | body weight loss ([21]; C57BL/6 mice): without loss of body weight | severe systemic toxicity ([21]; intravesical, treatment dose): did not induce severe systemic toxicity | signs of a deteriorating general condition ([21]; red skin or reduced food consumption): no signs of a deteriorating general condition | body weight loss, MB49-Luc [22]: no obvious loss of body weight | nanofibrillar network on EJ cell surface [23]: presence of a nanofibrillar network | affinity relative to mannose [24]: about 300 fold | NF-κB phosphorylation in RAW264.7 cells [25]: effectively activated | migration capacity [26]: evidently decreased

OC[C@H]1OC(O)[C@@H](O)[C@@H](O)[C@@H]1O (stereo partly drawn) [mannose]
Kd [27]: ~1 mM

C[C@H]1c2cccc(O)c2C(=O)C2=C(O)[C@]3(O)C(=O)C(C(N)=O)=C(O)[C@@H](N(C)C)[C@@H]3[C@@H](O)[C@@H]21 [Dox, doxycycline]
recurrence rate [15]: 89% | survival rate at 60 days [15]: 11%

LGASWHRPDK [PepCXCR4]
tumor growth inhibition rate, EJ xenograft [3]: 19% | effect on viability of RAW264.7 cells [6]: no substantial impact | phosphorylation of Erk and Akt [11]: did not substantially alter | CD4^+ T cells in whole tumor slice [13, 29]: 2.37% | tumor-infiltrating CD8^+ T cells in whole tumor slice ([13]; MB49-Luc, C57BL/6, 500 μM, 100 μl, every other day, five times, saline 3.43%): 4.04% | effect on viability of EJ cells [18]: no substantial impact | fluorescence signal at the tumor site [19]: evident fluorescence signals

c1cc(CN2CCCNCCNCCCNCC2)ccc1CN1CCCNCCNCCCNCC1 [plerixafor]
tumor growth inhibition rate, EJ xenograft [3]: 32% | effect on tumor apoptosis, metastasis and intratumoral Tregs [28]: substantially promote tumor apoptosis, reduce tumor metastasis, and selectively decrease intratumoral Tregs | recurrence rate [15]: 100% | survival rate at 60 days [15]: 0%
